Sampled rows, rich in hits. Any-hit rate of the full collection: about 1.7%.
C-LANA FP – blocks KSHV LANA C-terminal domain binding to DNA; MBP-C-LANA/FAM-LBS DNA binding, fluorescence polarization; inhibition, % at 9 µM; 340,000 compounds, 0.078% hits; AID 504423;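 active = highest replicate inhibition at or above 60% at 9 µM, even if other replicates fall short; inactive = all replicates below 60% inhibition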;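 note: 0% = neutral control wells and 100% = 4 µM acridine orange control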
CAL PDZ FP-1 – blocks peptide binding to human CAL PDZ domain | inhibition, % at 20 µM | Q9HD26 | AID 504414 | purified CAL PDZ, TMR-peptide fluorescence polarization, 1 h | 330,000 compounds, 0.02% hits;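 active = highest replicate inhibition of at least 40%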;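 note: plate controls were DMSO neutral control wells for no effect and unlabeled competitor peptide control wells for full effect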
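Control set: unlabelled peptide and DMSO controls / Material: purified CerCALP PDZ construct / Timing: 1 h incubation at room temperature before polarization reading / Doses: 20 µM, one dose / Detection: fluorescence polarization (mP)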
Keap1 Nrf2 FP – disrupts human Keap1 binding to Nrf2 peptide; 340,000 compounds, 0.15% hits; Q14145; AID 504523; inhibition, % at 9.4 µM; Keap1 Kelch-Nrf2 peptide fluorescence polarization, 1536-well; in the data active = inhibition above about 12%; inconclusive = no clear call, values can overlap the other calls; inactive = below about 7.3%;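 note: human Keap1 Kelch domain with fluorescein labeled Nrf2 9mer peptide probe; 0% = neutral control wells and 100% = peptide positive control; higher means more block of Keap1 binding to Nrf2 peptide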
A3A deaminase – blocks human APOBEC3A ssDNA deamination; inhibition, % at 20 µM; recombinant A3A, FAM/TAMRA ssDNA deamination fluorescence; P31941; AID 493011; 330,000 compounds, 0.41% hits;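 active = at least 40% inhibition at 20 µM here, with at most 30% in a related deaminase screen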;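 note: plate controls were A3A with DMSO for no effect and wells lacking A3A enzyme for full effect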
Target sequence (P31941 whole entry, looked up): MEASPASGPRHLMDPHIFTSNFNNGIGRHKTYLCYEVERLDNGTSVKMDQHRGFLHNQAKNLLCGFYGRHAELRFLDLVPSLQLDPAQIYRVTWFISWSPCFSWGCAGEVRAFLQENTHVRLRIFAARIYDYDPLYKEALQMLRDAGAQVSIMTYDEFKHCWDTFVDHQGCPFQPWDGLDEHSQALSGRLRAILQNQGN
CAL PDZ FP-2 – blocks peptide binding to the human CAL PDZ domain; Q9HD26; purified CAL PDZ, TMR-peptide fluorescence polarization, 1 h; inhibition, % at 24.9 µM; 300,000 compounds, 0.92% hits;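 active = mean inhibition of at least 30% with at least half of replicates also reaching 30%; inconclusive = no clear call, values can overlap the other calls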;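 note: 0% = DMSO neutral control and 100% = excess unlabeled competitor peptide PRC23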
APOBEC3G inh – inhibitors of human APOBEC3G DNA deaminase; AID 493012; recombinant A3G, ssDNA deamination FAM/TAMRA fluorescence; Q9HC16; 330,000 compounds, 0.28% hits; inhibition, % at 20 µM;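 active = inhibition of at least 40% at 20 µM, with no more than 30% in the related APOBEC3A deaminase screen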;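 note: plate controls were DMSO wells with A3G for no effect and wells lacking A3G enzyme for full effect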
* marks the source's active call; other numbers are inactive results; ? = inconclusive; / = no result shown; + = active, no number.

SMILES	C-LANA FP	CAL PDZ FP-1	Keap1 Nrf2 FP	A3A deaminase	CAL PDZ FP-2	APOBEC3G inh
O=C(CN1C(=O)NC2(CCCC2)C1=O)NCc1ccccc1	1.0	-1.6	-7.2	-2.6	0.2	-7.2
O=[N+]([O-])c1cnccc1Nc1ccc(Cl)cc1	-1.1	-0.9	2.9	-3.8	74.6*	-7.1
CC(=O)Nc1ccc(NCC(=O)c2ccccc2)cc1	0.3	-1.0	-3.1	-4.6	49.5*	-9.4
Cc1cc(C(=O)NP(=O)(N2CCOCC2)N2CCOCC2)c(C)n1-c1ccc(N(C)C)cc1	-2.0	-1.3	4.2	0.3	87.8*	-0.9
COc1ccc(Nc2ncc(C(=O)N3CCC(C(N)=O)CC3)c3ccccc23)cc1	-2.9	-1.3	-2.0	1.3	71.5*	1.2
CC(C)n1c(=S)[nH]c2c1c(=O)[nH]c(=O)n2C	1.0	-2.4	-3.6	-7.0	43.3*	0.2
CCOC(=O)C1=C(COC(=O)c2cc(Br)c(Br)s2)NC(=O)NC1C (centres undefined)	-0.1	-2.2	1.0	-2.9	-0.8	0.7
O=C(Nc1cccc(F)c1)N1CCN(C/C=C/c2ccccc2)CC1	-0.8	-1.1	-4.5	-3.1	38.9*	-6.5
O=C(NNS(=O)(=O)c1ccc(F)cc1)c1ccccc1F	-2.3	-5.3	-2.6	-2.3	40.9*	-8.9
Cn1c(CC(=O)Nc2ccccc2F)nnc1SCC(=O)Nc1nncs1	-0.5	-1.7	0.5	-0.8	-2.7	-8.4
O=C(CCN1C(=O)/C(=C/c2cccs2)SC1=S)N1CCCCC1	5.5	-0.7	-0.2	-1.4	85.4*	4.7
COc1ccccc1CN(C)S(=O)(=O)c1cccs1	3.1	-0.6	-5.0	0.6	64.1*	-6.7
O=C(NCc1ccccc1Cl)C1CCN(S(=O)(=O)N2CCC3(CC2)OCCO3)CC1	-1.3	-0.9	-5.2	0.6	-1.5	-1.1
Cc1cc(C(=O)NP(=O)(N2CCOCC2)N2CCOCC2)c(C)n1-c1ccc(Br)cc1	0.4	-0.7	0.3	-5.8	-4.6	-6.1
COc1ccc(-c2ccnc3[nH]n(-c4ccccc4)c(=O)c23)cc1	2.2	-1.0	-0.5	2.2	59.7*	-5.9
Cc1ccc(NC(=O)Cn2c(=O)oc3cc(S(=O)(=O)N4CCC(C)CC4)ccc32)cc1C	-1.6	-0.6	-4.2	-2.9	/	-6.5
Cc1cc(N=Cc2c(O)n(-c3ccc4c(c3)OCO4)c(=O)c3ccccc23)ccn1	-4.8	-1.1	-5.3	-4.1	35.4*	-3.3
CC(C)c1ccc(NC(=S)NNC(=O)C2CC2)cc1	1.2	-3.1	-3.1	0.8	-3.7	-2.7
Cc1noc(/C=C/c2cccs2)c1S(=O)(=O)N1CCC(C(=O)NCCCN2CCCC(C)C2)CC1 (centres undefined)	-2.1	-0.9	0.3	4.3	4.7	-14.5
Cc1ccc(C(=O)NCC(=O)NCc2cc(=O)n(C)c(=O)n2C)cc1C	-1.7	0.0	1.2	3.5	44.5*	6.0
CCN1CCN(C(=O)c2cc(=O)c3cc(C)ccc3o2)CC1	-1.1	-0.8	1.2	0.1	44.2*	-1.8
N#CCc1nn(-c2ccccc2)c2ncnc(N)c12	6.2	-0.4	-4.9	0.9	103.3*	-4.4
CC(C)Oc1cccc(C(=O)C2CCCN(C(=O)CCn3cnnn3)C2)c1 (centres undefined)	-1.4	-0.7	-3.0	5.4	77.3*	7.9
O=C(O)c1ccc(-n2cccc2/C=C2/SC(=O)N(CC(=O)N3CCCC3)C2=O)cc1	64.1*	-2.7	3.4	96.3	-5.6	84.6
CCC(=O)Nc1nnc(SCC(=O)NCC2CCCO2)s1 (centres undefined)	1.5	1.0	1.0	1.9	1.9	-6.1
COCCNC(=O)[C@@]1(Cc2ccccc2)C=C[C@@H](C)N1C(C)=O	-0.1	-1.1	6.9	-1.1	0.3	-6.2
O=C(Nc1ccccc1)c1ccc2snnc2c1	0.8	-0.4	-3.9	0.5	78.4*	-1.5
CCOC(=O)C1(CCCc2ccccc2)CCN(C(=O)CCOC)CC1	-0.3	0.0	1.5	0.3	-0.4	-8.3
CC(C)[C@H](NC(=O)N1c2ccccc2NC(=O)[C@@H]1C(C)C)C(=O)N1CCC(C(=O)O)CC1	0.1	0.4	1.3	27.0	2.9	4.5
CCn1c(=O)cc(SCC(=O)NCCCN2CCC(C)CC2)c2ccccc21	0.4	-0.5	4.8	1.9	30.6*	-1.0

High-throughput results from PubChem BioAssay.
